Consider 2 molecules from ChEMBL document CHEMBL1151311, “A novel antiprotozoal aminosteroid from Saracha punctata” (J Nat Prod, 1998).

Broadly, the inhibition is the drop in the measured response relative to a control, in per cent. As usually defined, the IC50 is the point on the concentration scale where inhibition reaches its midpoint.

Series [1] deals with Trypanosoma cruzi. The experiment in a line: Trypanocidal activity against Trypanosoma cruzi Tulahuen epimastigotes at 10 ug/ml after 48 hrs relative to control. To be noted: Tuluhuen. Type of series: functional. The essentials:
(§1)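 T. cruzi epimastigotes in LIT medium with 10% FCS at 28 °C (inoculum 10^6 cells/mL) were exposed to compound (final DMSO <0.5%) for 48 h. Parasites were counted in a hemocytometer and compared with extract-free controls, in triplicate.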

Series [2] can be described thus: Cytotoxicity against BALB/c mouse peritoneal macrophages assessed as survival at 20 ug/ml. It counts as cell-based, Macrophage. As to conditions: read-out: Activity.
In series [3] the test system is Leishmania amazonensis. Nature of the series: Antileishmanial activity against Leishmania amazonensis MHOM/GF/84/CAY H-142 promastigotes at 10 ug/ml after 72 hrs relative to control.
In series [4] the test system is Plasmodium berghei. Nature of the series: Antiplasmodial activity as reduced parasitaemia in Plasmodium berghei NK65 infected mice (Mus musculus) at 32 mg/kg/day for 4 days. Type of series: functional. More on the design: scale not given: the % may be the effect or the level left. The essentials:
(§2)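 Four-day suppressive test adapted from Peters: mice were inoculated with P. berghei NK 65 on day 1 and treated daily for four consecutive days. A blood smear was taken on day 5, and parasitemia was compared with infected untreated controls.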

Series [5] concerns Plasmodium berghei. Nature of the series: Antiplasmodial activity as reduced parasitaemia in Plasmodium berghei NK65 infected mice (Mus musculus) at 8 mg/kg/day for 4 days. Type of series: functional. More on the design: scale not given: the % may be the effect or the level left. An outline of the steps: as §2
Series [6] has as its system Trypanosoma cruzi. Nature of the series: Trypanocidal activity against Trypanosoma cruzi Tulahuen epimastigotes at 2.5 ug/ml after 48 hrs relative to control. To be noted: Tuluhuen. Type of series: functional. The essentials:
as §1

For series [7], the system named is Trypanosoma cruzi. Nature of the series: Trypanocidal activity against Trypanosoma cruzi Tulahuen epimastigotes at 5 ug/ml after 48 hrs relative to control. It counts as functional. To be noted: Tuluhuen. The essentials:
as §1

The subject of series [8] is Leishmania chagasi. The experiment in a line: Antileishmanial activity against Leishmania donovani chagasi PP75 at 2.5 ug/ml. It counts as functional.
Series [9] relates to Leishmania chagasi. The experiment in a line: Antileishmanial activity against Leishmania donovani chagasi PP75 at 10 ug/ml. It counts as functional.
Series [10] has as its system KB. The experiment in a line: Cytotoxicity against human KB cells. It counts as cell-based.
In series [11] the test system is Mus musculus. Nature of the series: Toxicity in Plasmodium berghei NK65 infected mice (Mus musculus) at 8 mg/kg administered daily for 4 days. It counts as organism-based. Also on record: dose 8 mg/kg. To be noted: in vivo, 96 h. The essentials: (§3)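 Mice infected with P. berghei NK 65 on day 1 were dosed daily for four consecutive days in the four-day suppressive test. Lethality was recorded on day 4.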

In series [12] the test system is Leishmania braziliensis. Nature of the series: Antileishmanial activity against Leishmania braziliensis MHOM/BR/75/M2903 promastigotes at 2.5 ug/ml after 72 hrs relative to control. Type of series: functional. As to conditions: MHOM/BR/75/M2903, 72 h. An outline of the steps:
(§4)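 Promastigotes, 50 000 per well, were exposed to compound in liquid medium (final DMSO <0.1%) at 27 °C for 72 h. Growth was judged by inverted-phase microscopy of a culture drop against extract-free controls. Assays were run in triplicate.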

Series [13] has as its system Leishmania braziliensis. The experiment in a line: Antileishmanial activity against Leishmania braziliensis MHOM/BR/75/M2903 promastigotes at 20 ug/ml after 72 hrs relative to control. Type of series: functional. As to conditions: MHOM/BR/75/M2903, 72 h. An outline of the steps:
as §4

Series [14] deals with Leishmania amazonensis. Nature of the series: Antileishmanial activity against Leishmania amazonensis MHOM/GF/84/CAY H-142 promastigotes at 2.5 ug/ml after 72 hrs relative to control.
The test system of series [15] is Leishmania amazonensis. The experiment in a line: Antileishmanial activity against Leishmania amazonensis MHOM/GF/84/CAY H-142 promastigotes at 20 ug/ml after 72 hrs relative to control.
For series [16], the system named is Plasmodium falciparum. The experiment in a line: Antimalarial activity against chloroquine-sensitive Plasmodium falciparum 2087 after 24 hrs. It counts as functional, organism-based. The essentials:
(§5)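 P. falciparum strains 2087 and INDO kept in human erythrocytes. Samples were dissolved with DMSO (≤0.1% in dilutions) in RPMI 1640 and tested in triplicate with O+ red cells at 5% hematocrit and 1% parasitemia. Plates were incubated 24 h at 37 °C by candle-jar, then 48 h more with daily medium change. Parasitemia was counted by day-3 smear; IC50 came from linear regression of % inhibition versus control.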

Series [17] relates to Leishmania amazonensis. The experiment in a line: Antileishmanial activity against Leishmania amazonensis MHOM/GF/84/CAY H-142 promastigotes at 5 ug/ml after 72 hrs relative to control.
For series [18], the system named is Leishmania chagasi. The experiment in a line: Antileishmanial activity against Leishmania donovani chagasi PP75 at 20 ug/ml. It counts as functional.
Series [19] deals with Trypanosoma cruzi. Nature of the series: Trypanocidal activity against Trypanosoma cruzi Tulahuen epimastigotes at 20 ug/ml after 48 hrs relative to control. It counts as functional. To be noted: Tuluhuen. The essentials:
as §1

Series [20] is described as follows: Selectivity index, ratio of IC50 for KB cells to IC50 for chloroquine -sensitive Plasmodium falciparum 2087. As to conditions: human, read-out: Ratio IC50. Type of series: toxicity, cell-based.
Series [21] has as its system Leishmania chagasi. The experiment in a line: Antileishmanial activity against Leishmania donovani chagasi PP75 at 5 ug/ml. Type of series: functional.
Series [22] concerns Leishmania braziliensis. Nature of the series: Antileishmanial activity against Leishmania braziliensis MHOM/BR/75/M2903 promastigotes at 10 ug/ml after 72 hrs relative to control. Type of series: functional. As to conditions: MHOM/BR/75/M2903, 72 h. An outline of the steps:
as §4

Series [23] can be described thus: Cytotoxicity against BALB/c mouse peritoneal macrophages assessed as survival at 5 ug/ml. Type of series: cell-based, Macrophage. As to conditions: read-out: Activity.
In series [24] the test system is Leishmania braziliensis. Nature of the series: Antileishmanial activity against Leishmania braziliensis MHOM/BR/75/M2903 promastigotes at 5 ug/ml after 72 hrs relative to control. To be noted: MHOM/BR/75/M2903, 72 h. Type of series: functional. An outline of the steps: as §4
A short description of series [25]: Cytotoxicity against BALB/c mouse peritoneal macrophages assessed as survival at 10 ug/ml. To be noted: read-out: Activity. It counts as cell-based, Macrophage.
Series [26] concerns Plasmodium berghei. Nature of the series: Antiplasmodial activity as reduced parasitaemia in Plasmodium berghei NK65 infected mice (Mus musculus) at 16 mg/kg/day for 4 days. Type of series: functional. More on the design: scale not given: the % may be the effect or the level left. An outline of the steps:
as §2

Series [27] is described as follows: Selectivity index, ratio of IC50 for KB cells to IC50 for chloroquine-resistant Plasmodium falciparum INDO. It counts as toxicity, cell-based. As to conditions: human, read-out: Ratio IC50.
Series [28] deals with Plasmodium falciparum. Nature of the series: Antimalarial activity against chloroquine-resistant Plasmodium falciparum Indo after 24 hrs. Type of series: functional, organism-based. An outline of the steps: as §5
Series [29] relates to Mus musculus. Nature of the series: Toxicity in Plasmodium berghei NK65 infected mice (Mus musculus) at 16 mg/kg administered daily for 4 days. It counts as organism-based. More on the design: dose 16 mg/kg. To be noted: in vivo, 96 h. The essentials:
as §3

`C[C@H]1CC[C@H]([C@@H](C)[C@H]2CC[C@H]3[C@@H]4CC=C5C[C@@H](N)CC[C@]5(C)[C@H]4CC[C@]23C)NC1`: the inhibition at 10 µg/mL was 50% in series [1], 100% in series [3], 100% in series [9] and 100% in series [22]. In series [2], the viability at 20 ug/ml was determined as 0%. Moreover, the Activity is reported as 69% in [4]; 16% in [5]; “Non-toxic” in series [11]; 27% in series [26]; “Non-toxic” in series [29]. In addition, the inhibition at 2.5 µg/mL in series [6], in series [8], in [12] and in [14] was 0% in each case. Moreover, the inhibition at 5 µg/mL in series [7] was found to be 0%; in series [17] it was 50%; in [21] it was 50%; in [24] it was 50%. In addition, the results for the IC50 in [10], in series [16] and in [28] were 50 µM, 0.025 µM and 0.176 µM, respectively. Besides, the inhibition at 20 µg/mL in series [13], in series [15], in [18] and in series [19] was 100% throughout. The selectivity ratio in series [20] amounted to 2000; in series [27], 286. The viability at 5 ug/ml in series [23] stood at 0%. The viability at 10 ug/ml in series [25] stood at 0%.

Regarding `N=C(N)c1ccc(OCCCCCOc2ccc(C(=N)N)cc2)cc1` [PENTAMIDINE], the inhibition at 10 µg/mL in series [1], in series [3], in [9] and in series [22] was 100% throughout.
